Assay results from ChEMBL document CHEMBL1255544, “Synthesis and evaluation of novel chloropyrrole molecules designed by molecular hybridization of common pharmacophores as potential antimicrobial agents” (2010).
Converted amounts (≈) assume the structure as drawn. The source made the active and inactive calls. The calls are words filed in the database; no cut-off is given here.

Assays:
[1] = system: Candida albicans; experiment: Antimicrobial activity against Candida albicans after 48 hrs by broth dilution method; type: functional
Method in brief: (§1)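 MIC by broth dilution: the lowest concentration (highest dilution) that arrested bacterial or fungal growth. Strains were E. coli ATCC-25922, S. aureus ATCC-25923, P. aeruginosa ATCC-27853 and C. albicans.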

[2] = system: Candida albicans; experiment: Antimicrobial activity against Candida albicans after 48 hrs by agar dilution method; type: functional
Method in brief: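 Candida albicans tested by agar dilution, with compounds in DMSO.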

[3] = system: Escherichia coli; experiment: Antimicrobial activity against Escherichia coli ATCC […] after 24 hrs by disk diffusion method; type: functional
Method in brief: (§2)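 Zone of inhibition by disc diffusion against E. coli ATCC-25922, S. aureus ATCC-25923, P. aeruginosa ATCC-27853 and recultured Klebsiella pneumoniae.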

[4] = system: Escherichia coli; experiment: Antimicrobial activity against Escherichia coli ATCC […] after 24 hrs by broth dilution method; type: functional; method in brief: as §1
[5] = system: Staphylococcus aureus; experiment: Antimicrobial activity against Staphylococcus aureus ATCC 25923 after 24 hrs by broth dilution method; type: functional; settings: ATCC 25923, 24 h; method in brief: as §1
[6] = system: Pseudomonas aeruginosa; experiment: Antimicrobial activity against Pseudomonas aeruginosa ATCC 27853 after 24 hrs by broth dilution method; type: functional; settings: ATCC 27853, 24 h; method in brief: as §1
[7] = system: Pseudomonas aeruginosa; experiment: Antimicrobial activity against Pseudomonas aeruginosa ATCC 27853 after 24 hrs by disk diffusion method; type: functional; method in brief: as §2
[8] = system: Klebsiella pneumoniae; experiment: Antimicrobial activity against Klebsiella pneumoniae at 100 ug/ml after 24 hrs by broth dilution method; type: functional, organism-based
[9] = system: Staphylococcus aureus; experiment: Antimicrobial activity against Staphylococcus aureus ATCC 25923 after 24 hrs by disk diffusion method; type: functional; method in brief: as §2
[10] = system: Klebsiella pneumoniae; experiment: Antimicrobial activity against Klebsiella pneumoniae after 24 hrs by disk diffusion method; type: functional; method in brief: as §2

MIC [1] | MIC [4] | MIC [5] | MIC [6] | Compound | diameter of the inhibition zone (DIZ) [2] | diameter of the inhibition zone (DIZ) [3] | diameter of the inhibition zone (DIZ) [7] | Activity [8] | diameter of the inhibition zone (DIZ) [9] | diameter of the inhibition zone (DIZ) [10]
25 µg/mL (≈ 105 µM) | 25 µg/mL (≈ 105 µM) | 25 µg/mL (≈ 105 µM) | 100 µg/mL (≈ 421 µM) | O=C(N/N=C/c1ccco1)c1cc(Cl)c[nH]1 | 21 mm | 23 mm | 15 mm | inactive | 24 mm | 
25 µg/mL (≈ 89.4 µM) | 6.25 µg/mL (≈ 22.3 µM) | 3.12 µg/mL (≈ 11.2 µM) | 50 µg/mL (≈ 179 µM) | O=C(N/N=C/c1c(O)cccc1O)c1cc(Cl)c[nH]1 | 18 mm | 21 mm | 14 mm | inactive | 24 mm | 
50 µg/mL (≈ 226 µM) | 12.5 µg/mL (≈ 56.4 µM) | 12.5 µg/mL (≈ 56.4 µM) | 25 µg/mL (≈ 113 µM) | O=C(/C=C/c1ccco1)c1cc(Cl)c[nH]1 | 18 mm | 20 mm | 17 mm | inactive | 22 mm | 
25 µg/mL (≈ 81.2 µM) | 12.5 µg/mL (≈ 40.6 µM) | 12.5 µg/mL (≈ 40.6 µM) | 100 µg/mL (≈ 325 µM) | COc1ccc(/C=N/NC(=O)c2cc(Cl)c[nH]2)cc1OC | 20 mm | 12 mm | 16 mm | inactive | 20 mm | 
50 µg/mL (≈ 166 µM) | 6.25 µg/mL (≈ 20.8 µM) | 3.12 µg/mL (≈ 10.4 µM) | 25 µg/mL (≈ 83.2 µM) | O=C(/C=C/c1ccc(Cl)cc1)c1cc(Cl)c(Cl)[nH]1 | 14 mm | 16 mm | 16 mm |  | 25 mm | 17 mm
50 µg/mL (≈ 171 µM) | 12.5 µg/mL (≈ 42.8 µM) | 12.5 µg/mL (≈ 42.8 µM) | 100 µg/mL (≈ 343 µM) | COc1ccc(/C=C/C(=O)c2cc(Cl)c[nH]2)cc1OC | 12 mm | 16 mm | 14 mm | inactive | 13 mm | 
12.5 µg/mL (≈ 41.9 µM) | 3.12 µg/mL (≈ 10.5 µM) | 1.56 µg/mL (≈ 5.23 µM) | 50 µg/mL (≈ 168 µM) | O=C(N/N=C/c1ccccc1O)c1cc(Cl)c(Cl)[nH]1 | 16 mm | 18 mm | 18 mm |  | 22 mm | 19 mm
12.5 µg/mL (≈ 40 µM) | 12.5 µg/mL (≈ 40 µM) | 6.25 µg/mL (≈ 20 µM) | 25 µg/mL (≈ 80.1 µM) | COc1ccc(/C=N/NC(=O)c2cc(Cl)c(Cl)[nH]2)cc1 | 24 mm | 19 mm | 20 mm |  | 20 mm | 16 mm
25 µg/mL (≈ 90 µM) | 12.5 µg/mL (≈ 45 µM) | 12.5 µg/mL (≈ 45 µM) | 100 µg/mL (≈ 360 µM) | COc1ccc(/C=N/NC(=O)c2cc(Cl)c[nH]2)cc1 | 15 mm | 10 mm | 14 mm | inactive | 18 mm | 
50 µg/mL (≈ 188 µM) | 25 µg/mL (≈ 93.9 µM) | 12.5 µg/mL (≈ 47 µM) | 100 µg/mL (≈ 376 µM) | O=C(/C=C/c1ccc(Cl)cc1)c1cc(Cl)c[nH]1 | 13 mm | 12 mm | 16 mm | inactive | 16 mm | 
25 µg/mL (≈ 86 µM) | 12.5 µg/mL (≈ 43 µM) | 12.5 µg/mL (≈ 43 µM) | 100 µg/mL (≈ 344 µM) | CN(C)c1ccc(/C=N/NC(=O)c2cc(Cl)c[nH]2)cc1 | 18 mm | 17 mm | 14 mm | inactive | 10 mm | 
25 µg/mL (≈ 81.2 µM) | 12.5 µg/mL (≈ 40.6 µM) | 6.25 µg/mL (≈ 20.3 µM) | 100 µg/mL (≈ 325 µM) | COc1ccc(OC)c(/C=N/NC(=O)c2cc(Cl)c[nH]2)c1 | 13 mm | 15 mm | 15 mm | inactive | 20 mm | 
12.5 µg/mL (≈ 36.5 µM) | 3.12 µg/mL (≈ 9.13 µM) | 1.56 µg/mL (≈ 4.56 µM) | 25 µg/mL (≈ 73.1 µM) | COc1ccc(OC)c(/C=N/NC(=O)c2cc(Cl)c(Cl)[nH]2)c1 | 24 mm | 20 mm | 13 mm |  | 24 mm | 18 mm
50 µg/mL (≈ 202 µM) | 25 µg/mL (≈ 101 µM) | 12.5 µg/mL (≈ 50.5 µM) | 25 µg/mL (≈ 101 µM) | O=C(/C=C/c1ccccc1O)c1cc(Cl)c[nH]1 | 15 mm | 10 mm | 18 mm | inactive | 16 mm | 
50 µg/mL (≈ 153 µM) | 6.25 µg/mL (≈ 19.2 µM) | 6.25 µg/mL (≈ 19.2 µM) | 100 µg/mL (≈ 307 µM) | COc1ccc(OC)c(/C=C/C(=O)c2cc(Cl)c(Cl)[nH]2)c1 | 15 mm | 20 mm | 15 mm |  | 22 mm | 16 mm
25 µg/mL (≈ 101 µM) | 12.5 µg/mL (≈ 50.5 µM) | 12.5 µg/mL (≈ 50.5 µM) | 100 µg/mL (≈ 404 µM) | O=C(N/N=C/c1ccccc1)c1cc(Cl)c[nH]1 | 20 mm | 14 mm | 14 mm | inactive | 17 mm | 
12.5 µg/mL (≈ 38.4 µM) | 6.25 µg/mL (≈ 19.2 µM) | 12.5 µg/mL (≈ 38.4 µM) | 25 µg/mL (≈ 76.9 µM) | CN(C)c1ccc(/C=N/NC(=O)c2cc(Cl)c(Cl)[nH]2)cc1 | 22 mm | 22 mm | 15 mm |  | 15 mm | 12 mm
50 µg/mL (≈ 191 µM) | 12.5 µg/mL (≈ 47.8 µM) | 12.5 µg/mL (≈ 47.8 µM) | 25 µg/mL (≈ 95.5 µM) | COc1ccc(/C=C/C(=O)c2cc(Cl)c[nH]2)cc1 | 12 mm | 16 mm | 15 mm | inactive | 18 mm | 
25 µg/mL (≈ 88.6 µM) | 12.5 µg/mL (≈ 44.3 µM) | 3.12 µg/mL (≈ 11.1 µM) | 100 µg/mL (≈ 354 µM) | O=C(N/N=C/c1ccc(Cl)cc1)c1cc(Cl)c[nH]1 | 17 mm | 16 mm | 15 mm | inactive | 26 mm | 
12.5 µg/mL (≈ 39.5 µM) | 3.12 µg/mL (≈ 9.87 µM) | 1.56 µg/mL (≈ 4.93 µM) | 25 µg/mL (≈ 79 µM) | O=C(N/N=C/c1ccc(Cl)cc1)c1cc(Cl)c(Cl)[nH]1 | 20 mm | 22 mm | 16 mm |  | 24 mm | 20 mm
25 µg/mL (≈ 94.8 µM) | 6.25 µg/mL (≈ 23.7 µM) | 6.25 µg/mL (≈ 23.7 µM) | 100 µg/mL (≈ 379 µM) | O=C(N/N=C/c1ccccc1O)c1cc(Cl)c[nH]1 | 18 mm | 20 mm | 14 mm | inactive | 17 mm | 
50 µg/mL (≈ 153 µM) | 6.25 µg/mL (≈ 19.2 µM) | 3.12 µg/mL (≈ 9.58 µM) | 25 µg/mL (≈ 76.6 µM) | COc1ccc(/C=C/C(=O)c2cc(Cl)c(Cl)[nH]2)cc1OC | 18 mm | 15 mm | 17 mm |  | 24 mm | 18 mm
50 µg/mL (≈ 195 µM) | 3.12 µg/mL (≈ 12.2 µM) | 1.56 µg/mL (≈ 6.09 µM) | 25 µg/mL (≈ 97.6 µM) | O=C(/C=C/c1ccco1)c1cc(Cl)c(Cl)[nH]1 | 14 mm | 21 mm | 17 mm |  | 25 mm | 15 mm
12.5 µg/mL (≈ 44.3 µM) | 12.5 µg/mL (≈ 44.3 µM) | 3.12 µg/mL (≈ 11.1 µM) | 50 µg/mL (≈ 177 µM) | O=C(N/N=C/c1ccccc1)c1cc(Cl)c(Cl)[nH]1 | 23 mm | 11 mm | 18 mm |  | 16 mm | 17 mm
50 µg/mL (≈ 171 µM) | 12.5 µg/mL (≈ 42.8 µM) | 12.5 µg/mL (≈ 42.8 µM) | 100 µg/mL (≈ 343 µM) | COc1ccc(OC)c(/C=C/C(=O)c2cc(Cl)c[nH]2)c1 | 16 mm | 18 mm | 15 mm | inactive | 19 mm | 

Compound | MIC [1] | MIC [4] | MIC [5] | MIC [6] | diameter of the inhibition zone (DIZ) [2] | diameter of the inhibition zone (DIZ) [3] | diameter of the inhibition zone (DIZ) [7] | Activity [8] | diameter of the inhibition zone (DIZ) [9] | diameter of the inhibition zone (DIZ) [10]
C[C@@H]1[C@H](O)[C@@H](C)/C=C/C=C/C=C/C=C/C=C/C=C/C=C/[C@H](O[C@@H]2O[C@H](C)[C@@H](O)[C@H](N)[C@@H]2O)C[C@@H]2O[C@](O)(C[C@@H](O)C[C@@H](O)[C@H](O)CC[C@@H](O)C[C@@H](O)CC(=O)O[C@H]1C)C[C@H](O)[C@H]2C(=O)O [AMPHOTERICIN B] | 1.56 µg/mL (≈ 1.69 µM) |  |  |  | 25 mm |  |  |  |  | 
